Data as given in ChEMBL document CHEMBL1949496, “Synthesis of [¹⁸F]-labeled (2-(2-fluoroethoxy)ethyl)triphenylphosphonium cation as a potential agent for myocardial imaging using positron emission tomography” (Bioorg Med Chem Lett, 2012).

Columns and labels:
[1] = Metabolic stability in human serum assessed as compound remaining at 0.37 MBq after 4 hrs by TLC analysis; assay type: ADME, cell-free; conditions: read-out: Stability
Method in brief: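 Analysed on ITLC-sg strips developed in methylene chloride:methanol (9:2 v/v), and the strips were scanned on an automatic TLC scanner.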

Lung [2] = assay: Biodistribution in BALB/c mouse lung at 7.4 MBq, iv after 120 mins by gamma counting; assay type: ADME, organism-based; conditions: in vivo, 2 h
Method in brief: (§1)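 Tracer given intravenously to BALB/c mice; animals sampled at 10, 30, 60 and 120 min after injection. Organ radioactivity expressed as percentage of injected dose per gram of tissue (% ID/g), n = 12.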

H9c2 [3] = assay: Cellular uptake in rat H9c2 cells after 2 hrs by gamma counting; assay type: ADME, cell-based; conditions: h9c2, 2 h
Method in brief: (§2)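 Radiotracer incubated with H9c2 cells at 37 °C for 0.5, 1 or 2 h. Uptake expressed as percentage of applied radioactivity; means ± SD of three measurements.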

Nucleic Acid [4] = assay: Ratio of drug level in BALB/c mouse heart to blood at 7.4 MBq, iv after 10 mins by gamma counter; assay type: ADME, organism-based; conditions: other tissue
Method in brief: (§3)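 Normal BALB/c mice were given the 18F tracer by i.v. injection. Tissues were sampled at 10, 30, 60 and 120 min. Activity is expressed as % injected dose per gram of tissue (n = 12), and organ ratios were taken from these values.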

Intestine [5] = assay: Biodistribution in BALB/c mouse intestine at 7.4 MBq, iv after 60 mins by gamma counting; assay type: ADME, organism-based; conditions: in vivo, 1 h; method in brief: as §1
Spleen [6] = assay: Biodistribution in BALB/c mouse spleen at 7.4 MBq, iv after 60 mins by gamma counting; assay type: ADME, organism-based; conditions: in vivo, 1 h; method in brief: as §1
Nucleic Acid [7] = assay: Ratio of drug level in BALB/c mouse heart to liver at 7.4 MBq, iv after 30 mins by gamma counter; assay type: ADME, organism-based; conditions: in vivo, 0.5 h; method in brief: as §3
Pancreas [8] = assay: Biodistribution in BALB/c mouse pancreas at 7.4 MBq, iv after 120 mins by gamma counting; assay type: ADME, organism-based; conditions: in vivo, 2 h; method in brief: as §1
Intestine [9] = assay: Biodistribution in BALB/c mouse intestine at 7.4 MBq, iv after 30 mins by gamma counting; assay type: ADME, organism-based; conditions: in vivo, 0.5 h; method in brief: as §1
Spleen [10] = assay: Biodistribution in BALB/c mouse spleen at 7.4 MBq, iv after 10 mins by gamma counting; assay type: ADME, organism-based; conditions: in vivo; method in brief: as §1
[11] = Drug uptake in Sprague-Dawley rat myocardium at 37 MBq, iv up to 1 hr by micro PET analysis; assay type: ADME, organism-based; conditions: in vivo
Method in brief: (§4)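 Rats received the tracer intravenously and were imaged by micro-PET in coronal view at 0.5 h and 1.0 h after injection.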

Lung [12] = assay: Biodistribution in BALB/c mouse lung at 7.4 MBq, iv after 10 mins by gamma counting; assay type: ADME, organism-based; conditions: in vivo; method in brief: as §1
Blood [13] = assay: Biodistribution in BALB/c mouse blood at 7.4 MBq, iv after 10 mins by gamma counting; assay type: ADME, organism-based; conditions: in vivo; method in brief: as §1
Spleen [14] = assay: Biodistribution in BALB/c mouse spleen at 7.4 MBq, iv after 120 mins by gamma counting; assay type: ADME, organism-based; conditions: in vivo, 2 h; method in brief: as §1
Intestine [15] = assay: Biodistribution in BALB/c mouse intestine at 7.4 MBq, iv after 120 mins by gamma counting; assay type: ADME, organism-based; conditions: in vivo, 2 h; method in brief: as §1
Bone [16] = assay: Biodistribution in BALB/c mouse bone at 7.4 MBq, iv after 120 mins by gamma counting; assay type: ADME, organism-based, Bone element; conditions: in vivo, 2 h; method in brief: as §1
Nucleic Acid [17] = assay: Ratio of drug level in BALB/c mouse heart to lung at 7.4 MBq, iv after 60 mins by gamma counter; assay type: ADME, organism-based; conditions: in vivo, 1 h; method in brief: as §3
Nucleic Acid [18] = assay: Ratio of drug level in BALB/c mouse heart to lung at 7.4 MBq, iv after 10 mins by gamma counter; assay type: ADME, organism-based; conditions: in vivo; method in brief: as §3
Pancreas [19] = assay: Biodistribution in BALB/c mouse pancreas at 7.4 MBq, iv after 60 mins by gamma counting; assay type: ADME, organism-based; conditions: in vivo, 1 h; method in brief: as §1
H9c2 [20] = assay: Cellular uptake in rat H9c2 cells after 0.5 hrs by gamma counting; assay type: ADME, cell-based; conditions: h9c2, 0.5 h; method in brief: as §2
Muscle tissue = assay: Biodistribution in BALB/c mouse normal muscle at 7.4 MBq, iv after 60 mins by gamma counting; assay type: ADME, organism-based; conditions: in vivo, 1 h; method in brief: as §1
Heart [21] = assay: Drug uptake in Sprague-Dawley rat heart at 37 MBq, iv after 1 hr by micro PET analysis; assay type: ADME, organism-based; conditions: in vivo; method in brief: as §4
Spleen [22] = assay: Biodistribution in BALB/c mouse spleen at 7.4 MBq, iv after 30 mins by gamma counting; assay type: ADME, organism-based; conditions: in vivo, 0.5 h; method in brief: as §1
Stomach [23] = assay: Biodistribution in BALB/c mouse stomach at 7.4 MBq, iv after 60 mins by gamma counting; assay type: ADME, organism-based; conditions: in vivo, 1 h; method in brief: as §1
Lung [24] = assay: Biodistribution in BALB/c mouse lung at 7.4 MBq, iv after 30 mins by gamma counting; assay type: ADME, organism-based; conditions: in vivo, 0.5 h; method in brief: as §1
Bone [25] = assay: Biodistribution in BALB/c mouse bone at 7.4 MBq, iv after 10 mins by gamma counting; assay type: ADME, organism-based, Bone element; conditions: in vivo; method in brief: as §1
Heart [26] = assay: Biodistribution in BALB/c mouse heart at 7.4 MBq, iv after 10 mins by gamma counting; assay type: ADME, organism-based; conditions: in vivo; method in brief: as §1
Kidney = assay: Biodistribution in BALB/c mouse kidney at 7.4 MBq, iv after 60 mins by gamma counting; assay type: ADME, organism-based; conditions: in vivo, 1 h; method in brief: as §1
Blood [27] = assay: Biodistribution in BALB/c mouse blood at 7.4 MBq, iv after 60 mins by gamma counting; assay type: ADME, organism-based; conditions: in vivo, 1 h; method in brief: as §1
Stomach [28] = assay: Biodistribution in BALB/c mouse stomach at 7.4 MBq, iv after 30 mins by gamma counting; assay type: ADME, organism-based; conditions: in vivo, 0.5 h; method in brief: as §1
Nucleic Acid [29] = assay: Ratio of drug uptake in rat H9c2 cells to mouse NIH3T3 cells after 0.5 to 2 hrs by gamma counting; assay type: ADME, cell-based
Nucleic Acid [30] = assay: Ratio of drug level in BALB/c mouse heart to lung at 7.4 MBq, iv after 120 mins by gamma counter; assay type: ADME, organism-based; conditions: in vivo, 2 h; method in brief: as §3

[18F]CCOCC[P+](c1ccccc1)(c1ccccc1)c1ccccc1
remaining at 4 h, 0.37 MBq [1]: > 95% | Drug uptake (Lung [2]): 5.55 % ID/g | Drug uptake (H9c2 [3]): 0.68% | Ratio (Nucleic Acid [4]): > 55 | Drug uptake (Intestine [5]): 4.67 % ID/g | Drug uptake (Spleen [6]): 1.95 % ID/g | Ratio (Nucleic Acid [7]): 8.05 | Drug uptake (Pancreas [8]): 5.44 % ID/g | Drug uptake (Intestine [9]): 8.52 % ID/g | Drug uptake (Spleen [10]): 3.35 % ID/g | Drug uptake [11]: Active | Drug uptake (Lung [12]): 7.69 % ID/g | Drug uptake (Blood [13]): 0.64 % ID/g | Drug uptake (Spleen [14]): 1.23 % ID/g | Drug uptake (Intestine [15]): 2.66 % ID/g | Drug uptake (Bone [16]): 2.28 % ID/g | Ratio (Nucleic Acid [17]): 5.05 | Ratio (Nucleic Acid [18]): 4.58 | Drug uptake (Pancreas [19]): 7.35 % ID/g | Drug uptake (H9c2 [20]): 0.47% | Drug uptake (Muscle tissue): 4.42 % ID/g | Drug uptake (Heart [21]): Active | Drug uptake (Spleen [22]): 2.81 % ID/g | Drug uptake (Stomach [23]): 4.72 % ID/g | Drug uptake (Lung [24]): 5.18 % ID/g | Drug uptake (Bone [25]): 3.37 % ID/g | Drug uptake (Heart [26]): 35.23 % ID/g | Drug uptake (Kidney): 16.86 % ID/g | Drug uptake (Blood [27]): 0.23 % ID/g | Drug uptake (Stomach [28]): 3.98 % ID/g | Ratio (Nucleic Acid [29]): 2 | Ratio (Nucleic Acid [30]): 4.36
